Columns and labels:
Assay type in all cases: functional
[1] = system: Mus musculus; assay: Effective dose required to prevent tonic extension of the hind limbs in mice in the maximal electroshock seizures (MES) test when administered intraperitoneally; conditions: Hindlimb, ip
Summary of the method: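 Male Carworth Farms No. 1 mice, drug given ip. Seizures elicited by 60-cycle alternating current, 50 mA, for 0.2 s via corneal electrodes. Protection means no tonic hind-limb extension. Phase I screen at 30, 100 and 300 mg/kg. Dose-response then run at varied doses, normally eight mice per dose, at time of peak effect (0.5 h or 0.25 h).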

[2] = species: Mus musculus; assay: Median neurologically impairing dose was determined in mice using the rotarod test
Summary of the method: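 Male Carworth Farms No. 1 mice dosed ip and placed on a 1-in. knurled rod turning at 6 rpm. Neurotoxicity means failure to stay on the rod for 1 min. Four mice per dose in the screen, then normally eight mice per dose for the dose-response, at time of peak effect.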

[3] = Protective Index was determined using the ratio of TD50/ED50 value
Summary of the method: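 PI is TD50/ED50 in ip-dosed mice. TD50 comes from the rotorod or the horizontal screen test. ED50 comes from the MES test. Not determined when there was no MES activity below 100 mg/kg.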

CC(=O)NC(C(=O)NCc1ccccc1)c1cnccn1 (centres undefined)
ED50 [1]: 14.8 mg/kg
TD50 [2]: 58.2 mg/kg
PI [3]: 3.9

CC(=O)NC(C(=O)NCc1ccccc1)c1ccco1 (centres undefined)
TD50 [2]: ~40 mg/kg
PI [3]: > 3.9

CCC1(c2ccccc2)C(=O)NC(=O)NC1=O [PHENOBARBITAL]
TD50 [2]: 69 mg/kg

CC(=O)NC(C(=O)NCc1ccccc1)c1ccccc1 (centres undefined)
TD50 [2]: > 40 mg/kg

CC(=O)NC(C(=O)NCc1ccccc1)c1ccccn1 (centres undefined)
ED50 [1]: 10.8 mg/kg
TD50 [2]: < 100 mg/kg

CC(=O)NC(C(=O)NCc1ccccc1)c1ncco1 (centres undefined)
TD50 [2]: 38.6 mg/kg
PI [3]: 3.7

CC(=O)NC(C(=O)NCc1ccccc1)c1ncccn1 (centres undefined)
ED50 [1]: 8.1 mg/kg
TD50 [2]: 56.7 mg/kg
PI [3]: 7

CC(=O)NC(C(=O)NCc1ccccc1)c1ccsc1 (centres undefined)
TD50 [2]: < 100 mg/kg

CC(=O)NC(C(=O)NCc1ccccc1)c1cccs1 (centres undefined)
TD50 [2]: < 100 mg/kg

CC(=O)NC(C(=O)NCc1ccccc1)c1nccs1 (centres undefined)
TD50 [2]: 69.1 mg/kg
PI [3]: 5.7

CC(=O)NC(C(=O)NCc1ccccc1)c1ccc[nH]1 (centres undefined)
TD50 [2]: < 100 mg/kg

Source: ChEMBL document CHEMBL1127310, “Synthesis and anticonvulsant activities of alpha-acetamido-N-benzylacetamide derivatives containing an electron-deficient alpha-heteroaromatic substituent” (1994)
